High-throughput results deposited in PubChem by several laboratories.
Compounds with a hit are over-represented: about 2% of the library has one in this group of screens.
PPC-1+TRAIL kill – kills PPC-1 cancer cells in the presence of TRAIL; PPC-1 cells + TRAIL, ATPLite viability luminescence; cell killing (% activity), % at 4 µM or 5 µM; 0.41% of 220,000 active; AID 1443;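 active = cell killing above 50% in the first pass at 4 µM, then a duplicate retest at 5 µM averaging 50% or more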
FLuc inhib CS – counter-screen for luciferase assay inhibitors: firefly luciferase inhibition; AID 1006; inhibition, % at 10 µM; ATPLite firefly luciferase biochemical luminescence, 10 min; P08659; 1.5% of 200,000 active;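 active = inhibition above about 50% when tested at 10 µM, limit read from the data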
Target sequence (P08659 whole entry, looked up): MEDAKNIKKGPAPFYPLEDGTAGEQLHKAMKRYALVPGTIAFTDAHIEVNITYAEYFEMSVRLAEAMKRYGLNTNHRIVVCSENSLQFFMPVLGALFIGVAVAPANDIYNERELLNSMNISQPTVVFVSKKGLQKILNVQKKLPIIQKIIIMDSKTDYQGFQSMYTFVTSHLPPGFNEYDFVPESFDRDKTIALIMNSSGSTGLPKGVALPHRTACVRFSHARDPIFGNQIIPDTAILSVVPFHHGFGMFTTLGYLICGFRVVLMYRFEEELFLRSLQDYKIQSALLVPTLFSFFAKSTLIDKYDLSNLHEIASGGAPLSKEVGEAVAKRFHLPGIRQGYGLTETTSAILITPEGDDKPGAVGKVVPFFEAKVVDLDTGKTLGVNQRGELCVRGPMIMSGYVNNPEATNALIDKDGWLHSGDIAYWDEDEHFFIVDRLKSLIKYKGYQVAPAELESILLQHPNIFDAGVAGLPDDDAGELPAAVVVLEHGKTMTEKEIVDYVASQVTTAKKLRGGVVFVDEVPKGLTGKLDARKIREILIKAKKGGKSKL
HSP90 refold inh – inhibitors of HSP90 luciferase refolding in rabbit reticulocyte lysate; luciferase refolding luminescence, 3 h; inhibition, % at 5.6 µM; 0.91% of 290,000 active;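 active = inhibition above the screen-wide mean plus 3 SD, computed separately per campaign, cut at about 16% in these data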;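 note: inhibitors lower the luminescence because luciferase stays unfolded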
FLuc act counter – affects firefly luciferase, flagging false hits in luciferase stimulation screens. AID 1027. activation factor at 10 µM. 200,000 tested, under 10 active. P08659. ATPlite luciferase biochemical, luminescence, 10 min; 0 = ATP-free wells, 1 = DMSO control;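 active = luciferase activation factor, scaled between plate controls, of at least 2 with compound at 10 µM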
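Material: Luciferase/luciferin reagent mix | Doses: Test compounds dosed from 2 mM stocks in 100% DMSO | Timing: 10 min incubation after luciferase reagent addition, room temperature | Measured by: Luminescence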
TRAIL sens C8 – caspase-8 TRAIL sensitization | NB7+C8 cells + TRAIL, ATPlite viability luminescence | 1% of 360,000 active | inhibition (viability loss, TRAIL sensitization), % at 10 µM | AID 624354;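 active = compounds causing at least 50% loss of cell viability in the single-dose screen, relative to plate controls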
Each line names hits and unclear results; the compound was inactive in the other large screens.

CCN(CC)c1ccc(/C=C/c2nc3ccccc3s2)cc1	FLuc inhib CS 64, HSP90 refold inh 67 (no result: TRAIL sens C8)
Cc1[nH]c2ccccc2c1C(=O)CSC(=S)N(C)C1CCCCC1	none
CC(C)NC(=O)N(C)C[C@H]1Oc2ccc(NS(=O)(=O)c3ccccc3)cc2C(=O)N([C@H](C)CO)C[C@@H]1C	none (no result: PPC-1+TRAIL kill, FLuc inhib CS, HSP90 refold inh, FLuc act counter)
CS(=O)(=O)Nc1ccc(C(=O)Nc2ccc(S(=O)(=O)N3CCCC3)cc2)cc1	none
CCc1nc2ccc(C(=O)N(CC)CCN(C)C)cn2c1N(C)Cc1nccs1	none (no result: PPC-1+TRAIL kill, FLuc inhib CS, HSP90 refold inh, FLuc act counter)
Cc1ccc2nc(-c3ccccc3)c(Cc3ccsc3)n2c1	none (no result: PPC-1+TRAIL kill, FLuc inhib CS, HSP90 refold inh, FLuc act counter)
CCCCC[C@@H](C)N1C[C@H](COCc2ccccc2)Oc2cc(N3CC[C@H](N(C)C)C3)ccc2S1(=O)=O	TRAIL sens C8 69.1 (no result: PPC-1+TRAIL kill, FLuc inhib CS, HSP90 refold inh, FLuc act counter)
CCOC(=O)c1sc(NC(=O)c2cc3ccccc3o2)nc1C	FLuc inhib CS 52
Cc1ccc(-c2nn3c(C)nnc3c3ccccc23)cc1S(=O)(=O)NCc1ccccc1	TRAIL sens C8 52
COc1ccccc1CC(=O)O/N=C(\N)c1ccccn1	none (no result: FLuc inhib CS, FLuc act counter)
COc1ccc(-c2cnnc(N/N=C/c3ccc(C)o3)n2)cc1	none
O=C1C(Cl)=C(Nc2ccccc2)C(=O)c2ccccc21	TRAIL sens C8 88
CCOC(=O)c1cccc(NC(=O)/C=C/c2ccc([N+](=O)[O-])cc2)c1	TRAIL sens C8 76
CC1(C)CC(=O)c2sc(NC(=O)c3ccco3)nc2C1	FLuc inhib CS 74
COC(=O)c1ccccc1OCCOc1ccccc1C(=O)OC	none
CCOc1ccccc1CNCCNC(=O)c1nonc1N	HSP90 refold inh 16 (no result: FLuc inhib CS, FLuc act counter)
CN1CCN(C(CC(=O)Nc2cccc(O)c2)C(=O)O)CC1 (stereo not drawn)	none (no result: TRAIL sens C8)
C=CCOC(=O)c1sc(NC(=O)c2ccco2)nc1C	FLuc inhib CS 58, TRAIL sens C8 50
COc1ccc(/C(N)=N/OC(=O)c2cccs2)cc1OC	none (no result: PPC-1+TRAIL kill)
COc1cc(C)ccc1S(=O)(=O)NC(=O)C1(C)CCN1C(=O)C1(c2ccc(Cl)cc2)CCC1 (stereo not drawn)	none (no result: PPC-1+TRAIL kill, FLuc inhib CS, HSP90 refold inh, FLuc act counter)
N/C(=N\OC(=O)c1cccs1)c1ccccc1	FLuc inhib CS 94
CC(C)[C@@H]1N[C@]2(C(=O)Nc3ccccc32)[C@@H]2C(=O)N(c3cccc(C(F)(F)F)c3)C(=O)[C@@H]21	none
O=C(Nc1ccccc1)C1=C[C@@H](c2ccc3c(c2)OCO3)C[C@@H](OCCCCO)O1	none (no result: PPC-1+TRAIL kill, FLuc inhib CS, HSP90 refold inh, FLuc act counter)
NC(=S)N/N=C\c1c2ccccc2cc2ccccc12	PPC-1+TRAIL kill 60.6
O=C(COC(=O)c1cccc(NC(=O)c2ccco2)c1)c1ccc(Br)cc1	FLuc inhib CS 60
CC(=O)N1CCN(c2ccccc2NC(=O)COc2ccccc2C)CC1	none
CN(C)c1ccc(C=C(C#N)C(=O)c2ccccc2)cc1Br	none (no result: PPC-1+TRAIL kill, FLuc inhib CS, HSP90 refold inh, FLuc act counter)
CC(C)CCN1C(=O)c2ccc(C(=O)NCC3CCCO3)cc2C1=O (stereo not drawn)	none
O=C(c1ccc(-c2ccc(Cl)cc2Cl)o1)N1CCOCC1	FLuc inhib CS 51
N/C(=N\OC(=O)c1ccccc1Cl)c1ccccc1	FLuc inhib CS 94, TRAIL sens C8 66
C/C(=N\Nc1nc2ccccc2[nH]1)c1ccccn1	HSP90 refold inh 19, TRAIL sens C8 58 (no result: PPC-1+TRAIL kill, FLuc inhib CS, FLuc act counter)
C[C@H](CO)N1C[C@H](C)[C@H](CN(C)C(=O)NC2CCCCC2)Oc2cc(-c3cccnc3)ccc2S1(=O)=O	none (no result: PPC-1+TRAIL kill, FLuc inhib CS, HSP90 refold inh, FLuc act counter)
CC(C)CC(N)c1csc(Nc2cnccn2)n1 (stereo not drawn)	none (no result: PPC-1+TRAIL kill, FLuc inhib CS, HSP90 refold inh, FLuc act counter)
S=c1nc[nH]c2c1ncn2C1CCCO1 (stereo not drawn)	TRAIL sens C8 73 (no result: FLuc inhib CS, FLuc act counter)
CC(=O)CSc1nc2cc3c(cc2cc1C#N)OCCO3	TRAIL sens C8 67.2
C/C(=N\Nc1nc2ccccc2[nH]1)c1cc2ccccc2o1	FLuc inhib CS 78, TRAIL sens C8 59
CC(C)c1nnc(NC(=O)c2sc3ccccc3c2Cl)s1	FLuc inhib CS 64
CCN(CC)S(=O)(=O)c1ccc(C(=O)OCC(=O)Nc2ccc(-c3nc4ccc(C)cc4s3)cc2)cc1	TRAIL sens C8 75
CCC(CC)NC(=O)CN1CCN(S(=O)(=O)c2ccc(Br)s2)CC1	none (no result: PPC-1+TRAIL kill, FLuc inhib CS, HSP90 refold inh, FLuc act counter)
COc1cc2nc(N(CCCN(C)C)C(=O)c3ccc(S(=O)(=O)N(C)C4CCCCC4)cc3)sc2cc1OC	none (no result: PPC-1+TRAIL kill, FLuc inhib CS, HSP90 refold inh, FLuc act counter)
CCc1ccc2oc(-c3cc(N)cc(C)c3O)nc2c1	FLuc inhib CS 62
OCC1OC(n2cnc3c(=S)nc[nH]c32)CC1O (stereo not drawn)	TRAIL sens C8 76 (no result: PPC-1+TRAIL kill, FLuc inhib CS, HSP90 refold inh, FLuc act counter)
Cc1ccccc1C(=O)O/N=C(\N)Cc1cccs1	TRAIL sens C8 92 (no result: PPC-1+TRAIL kill, FLuc inhib CS, FLuc act counter)
